Hits are enriched below; roughly 3.7% of the tested compounds scored in any of these assays.
Kir21 block: inhibitors of mouse Kir2.1 inward-rectifier potassium channel | Inward rectifier potassium channel 2 (Mus musculus), P35561 | HEK293-Kir2.1, FluxOR thallium flux fluorescence; stronger effect = lower value | B-score at 10 µM | 0.85% of 310,000 active;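 active means fluorescence ratio B-score at or below minus 3 SD of library scores, with starting-brightness B-score within 2 SD, cut at about -4.2 in these data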;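 further: channel flux triggered by added potassium and thallium sulfate stimulus; B-score of peak minus minimum fluorescence over baseline after thallium stimulus; more negative B-score means stronger Kir2.1 block with less thallium influx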
KCNQ1 inh: inhibitors of human KCNQ1 channel, primary screen, cell-based, thallium flux, high-throughput; Potassium voltage-gated channel subfamily KQT member 1 (Homo sapiens), P51787; B-score at 10 µM; CHO-K1 KCNQ1, FluxOR thallium flux fluorescence; stronger effect = higher value; 1.3% of 310,000 active;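 active means compounds whose thallium flux B-score, printed positive for inhibition, exceeds three library SD while starting fluorescence stays within three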;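 further: channel opened by potassium depolarization with thallium stimulus after 20 min compound exposure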
KCNK9 block: KCNK9 potassium channel inhibitors, primary screen, HEK293 cells, thallium flux | 1.2% of 310,000 active | AID 488922, 2010 | FluxOR thallium flux fluorescence; stronger effect = lower value | Potassium channel subfamily K member 9 (Homo sapiens), Q9NPC2 | B-score at 10 µM;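 active means ratio B-score over 3 SD below the library mean, with starting fluorescence within 5 SD of its mean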;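 further: negative B-score means less thallium flux so channel inhibition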
KCNK3 inh: human KCNK3 channel inhibitors, primary screen, CHO cells, FluxOR thallium flux, B-score | Potassium channel subfamily K member 3 (Homo sapiens), O14649 | FluxOR fluorescence; stronger effect = lower value | B-score at 10 µM | 0.84% of 340,000 active | AID 602410, 2012;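 active means B-score under library mean minus 4 SD, starting fluorescence ratio at most library mean plus 5 SD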;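 further: more negative B-score means stronger inhibition of thallium flux through KCNK3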
Target sequence (O14649 whole entry, looked up): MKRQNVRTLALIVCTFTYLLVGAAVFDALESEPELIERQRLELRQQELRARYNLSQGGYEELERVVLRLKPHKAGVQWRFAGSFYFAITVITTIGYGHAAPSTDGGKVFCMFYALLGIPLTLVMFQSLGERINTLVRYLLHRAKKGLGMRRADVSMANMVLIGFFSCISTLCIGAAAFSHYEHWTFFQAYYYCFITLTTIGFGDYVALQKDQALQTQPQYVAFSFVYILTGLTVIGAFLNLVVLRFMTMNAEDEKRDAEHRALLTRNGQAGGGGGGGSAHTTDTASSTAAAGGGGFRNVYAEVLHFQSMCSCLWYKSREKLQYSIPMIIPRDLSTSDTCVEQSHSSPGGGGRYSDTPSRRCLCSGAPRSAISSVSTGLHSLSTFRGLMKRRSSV
KCNQ1 pot: potentiators or activators of KCNQ1 channel, primary screen, cell-based, thallium flux, high-throughput | Potassium voltage-gated channel subfamily KQT member 1 (Homo sapiens), P51787 | AID 2648, 2010 | 0.35% of 310,000 active | B-score at 10 µM | CHO-K1 KCNQ1, thallium flux FluxOR fluorescence; stronger effect = higher value;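 active means fluorescence ratio B-score, a plate-corrected score, at least three library SD, with initial intensity B-score within 5 SD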
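Doses: Single concentration per compound, DMSO matched to controls | Test system: KCNQ1-transfected CHO-K1 cells | Timing: 90 min dye loading and 20 min compound exposure, both at room temperature | Measured by: Kinetic FluxOR thallium fluorescence, 10-s 1-Hz baseline, 110-s post-stimulus read | Medium: Assay buffer with matched DMSO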
hERG protect: hERG rescue from dofetilide block, primary screen, cell-based, CHO-hERG, FluxOR thallium flux, dofetilide IC70; dofetilide IC70 present; Voltage-gated inwardly rectifying potassium channel KCNH2 (Homo sapiens), Q12809; activation (rescue from dofetilide block), less the hit threshold, % at 10 µM; 0.51% of 310,000 active;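 active means activation above the mean of controls blocked by dofetilide plus 5 SD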;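 further: thallium influx through hERG after potassium depolarization seen as dye fluorescence rise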
* marks the source's active call; other numbers are inactive results; i = inactive; / = no result given.

SMILES	Kir21 block	KCNQ1 inh	KCNK9 block	KCNK3 inh	KCNQ1 pot	hERG protect
CCn1cc(SCC(=O)NCc2ccc3c(c2)OCO3)c2ccccc21	-4.7*	i	i	i	i	-13
O=C1CCCC2=C1C(c1ccc(Cl)cc1)C1C(=O)c3ccccc3C1=N2 (configuration not stated)	0.26	i	i	i	i	-17
CCOC(=O)c1c(C(C)(C)C)oc2ccc(O)cc12	/	/	/	i	/	/
Cc1ccc(-n2c(C)nc3c(cnn3-c3ccc(F)cc3)c2=O)cc1C	-0.1	i	i	i	i	-3
Cc1ccc(NC(=O)CCC(=O)NNC(=O)c2ccccc2Cl)c(C)c1	-2	i	i	i	i	-6
Cc1ccc2c(c1)N(CC(=O)NCCCN1CCCCC1)C(=O)CO2	-0.08	i	i	i	i	-8
Cc1cc(SCC(=O)OCC(=O)N(CCC#N)c2ccccc2)nc2ccccc12	0.07	i	i	i	i	-12
O=C(/C=C/c1ccc([N+](=O)[O-])cc1)NCCOc1ccc(F)cc1	0	i	i	i	i	5.5*
CC(=O)/C(=C/c1ccccc1)C(=O)Nc1ccccc1C	-5.5*	i	i	i	i	-11
CC(=O)N1CSCC1C(=O)NNS(=O)(=O)c1cccc(C(F)(F)F)c1 (configuration not stated)	-0.05	i	i	i	i	-11
Cc1ccc(NC(=O)C(=O)c2ccc(C)cc2)cc1	0.2	i	i	i	i	-11
CCOc1ccc(CCNC(=O)CCCn2c(=O)c3cccn3c3cccnc32)cc1OCC	-1	i	i	i	i	-7
CCOc1cc(/C=N/NC(=O)c2ccccc2OCc2ccc(F)cc2)ccc1O	/	/	/	i	/	/
Oc1cccc(C(O)CNCc2ccc(-c3ccccc3)cc2)c1 (configuration not stated)	-7.8*	i	i	i	i	-13
COc1ccccc1N1CCN(C(=O)COc2ccc(Cl)cc2Br)CC1	0.02	i	i	i	i	-7
CC(C)CNC(=S)NC(=O)c1ccc(Cl)cc1Cl	-1.6	i	i	i	10*	-10
Cc1ccc(NC(=O)c2cccc(S(=O)(=O)N3CCN(C)CC3)c2)cc1F	-0.02	i	i	i	i	-10
CCC(C)N1CCN(C(=O)c2cc(OC)cc(OC)c2)CC1 (configuration not stated)	-1.9	i	i	i	i	5.2*
CCc1ccc2nc(NC(=O)c3cc(C)on3)sc2c1	-0.58	i	i	i	29*	9.4*
O=C(N=C1c2ccccc2CN1c1ccc(F)c(Cl)c1)c1cccnc1Cl	-0.21	i	-11*	/	i	-7
CCCOc1ccc(C(=O)CCN2CCN(C(=O)OCC)CC2)cc1	/	/	/	i	/	/
Cc1nc(C)c(C(=O)N2CCCC(C(=O)c3ccc(Cl)cc3C)C2)s1 (configuration not stated)	-2.8	i	i	i	i	-6
COc1ccc(CN(CCC(c2ccc(F)cc2)C2CCOC(C)(C)C2)C(=O)c2ccco2)cc1 (configuration not stated)	-0.62	i	-11*	i	i	-26
COc1c[nH]n(-c2ccccc2)c(=O)c1=O	-0.63	i	i	i	i	-7
N#CCCN(C(=O)COC(=O)CCc1c[nH]c2ccccc12)c1ccc(F)cc1	-0.01	i	i	i	i	-11
SMILES	Kir21 block	KCNQ1 inh	KCNK9 block	KCNK3 inh	KCNQ1 pot	hERG protect
Cc1cc(Nc2ccccc2)nn1C(=O)c1ccc([N+](=O)[O-])cc1	1.4	i	i	i	i	-2
CCOC(=O)C1=C(C)N(c2ccccc2)C(=O)/C1=C\c1ccco1	1.1	i	i	i	i	-10
O=C1CCCN1CCCNS(=O)(=O)c1cccc(F)c1	-1.3	i	i	i	i	4.9*
Cc1ccc2[nH]c(CNC(=O)c3ccc(F)cc3)cc2c1	0.39	i	i	i	i	-4
Cn1c(CNC(=O)C(Cc2ccccc2)NC(=O)c2ccccc2)cc(=O)n(C)c1=O (configuration not stated)	1.4	i	i	i	i	-5
CN(Cc1ccccc1)CC(O)COc1ccc(CNCc2ccc(Cl)s2)cc1 (configuration not stated)	-12*	i	i	i	i	-5
COC(=O)C1CCN(C(=O)c2cc(-c3ccc(Cl)s3)nc3ccccc23)CC1	/	/	/	-9.1*	/	/
C=CCN1CCc2nc(N)sc2CC1	/	/	/	i	/	/
Cc1ccc(CSCC(=O)Nc2ccc(N3CCOCC3)cc2N2CCOCC2)cc1	-0.51	i	i	i	i	-8
Cc1c(Cl)c([N+](=O)[O-])nn1CC(=O)NCc1cccs1	1.4	i	i	i	i	4.8*
CCN1CCN(CCOc2cccc(Oc3ccccc3)c2)CC1	-4.5*	i	i	i	i	-5
Cn1c(=O)cc(SCC(=O)NCCC2=CCCCC2)c2ccccc21	-5.5*	i	i	i	i	-1
COc1ccc(NC(=O)c2cccc(-c3ccc(O)cc3)c2)cn1	-1.3	i	i	i	i	-20
CN(C(=O)c1ccccc1C(=O)OCC(=O)Nc1ccccc1)c1ccccc1	/	/	/	i	/	/
COc1ccc(CCNC(=O)CCCOc2cc(=O)n(C)c3ccccc23)cc1OC	0.61	i	i	i	i	-9
COc1cc2c(cc1OC)C(c1ccc([N+](=O)[O-])cc1)N(C(C)=O)CC2 (configuration not stated)	0.29	i	i	i	i	9.4*
Cc1ccc(-c2nc3c(Cl)cc(Cl)cc3c(=O)n2O)cc1	0.36	i	i	i	105*	55*
Cc1ccc(NCCC(=O)c2cccc([N+](=O)[O-])c2)cc1	0.7	9*	i	i	i	-11
CC1=CC(C)(C)n2c(O)c(N=N)c3cc(C)cc1c32	-8.7*	i	i	i	i	-10
Cc1cccc(Cn2c(O)c(N=NC(=S)Nc3ccccc3F)c3ccccc32)c1	0.15	i	i	i	8*	27*
